Residue numbers refer to the chain shown, from its start.
Tests used:
wild-type KSI = test: Kinetic parameters kcat and KM for steroid substrate; type: biochemical, Pseudomonas putida; settings: relative to wild type
Y30F KSI [1] = test: as above; type: biochemical, Pseudomonas putida; settings: relative to wild type
Y55F KSI [2] = test: as above; type: biochemical, Pseudomonas putida; settings: relative to wild type
Y115F KSI = molecular target: T1, Y115F KSI (Pseudomonas putida, UniProt P07445, Y119F); test: as above; type: biochemical
T1 sequence (P07445 1-131 Y119F): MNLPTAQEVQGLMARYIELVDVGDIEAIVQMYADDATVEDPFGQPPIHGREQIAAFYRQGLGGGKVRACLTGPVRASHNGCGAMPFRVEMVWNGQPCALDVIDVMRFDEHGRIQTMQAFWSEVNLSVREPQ

Y30F/Y55F KSI = test: as above; type: biochemical, Pseudomonas putida; settings: relative to wild type
Y30F/Y55F/Y115F KSI = molecular target: T2, Y30F/Y55F/Y115F KSI (Pseudomonas putida, UniProt P07445, Y119F/Y32F/Y57F); test: as above; type: biochemical
T2 sequence (P07445 1-131 Y32F/Y57F/Y119F): T1 sequence (P07445 1-131 Y119F) with Y32F, Y57F

Y30F KSI [3] = settings: ref Kim et al., 2000; cited from earlier work
Y55F KSI [4] = settings: ref Kim et al., 2000; cited from earlier work
[5] = in solution; ref Ha et al., 2000; cited from earlier work
D38N KSI = molecular target: T3, D38N KSI (Pseudomonas putida, UniProt P07445, D40N); test: KD by quenching of intrinsic tryptophan fluorescence of KSI; type: binding
T3 sequence (P07445 1-131 D40N): T1 sequence (P07445 1-131 Y119F) with D40N, F119Y
How it was run: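 Mutant KSI was expressed in E. coli BL21(DE3) and purified to a single SDS-PAGE band. Steroid ligand in DMSO was titrated successively into KSI in 10 mM potassium phosphate with 10% DMSO. Intrinsic fluorescence was read at ex 295/em 315 nm and corrected for dilution. KD was fitted to a binding equation using total steroid and KSI concentrations. Mean ± SD of three independent experiments.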

Y30F/Y55F/Y115F/D38N KSI [6] = test: KD by quenching of intrinsic tryptophan fluorescence of KSI; type: binding, Pseudomonas putida; settings: relative to D38N KSI
Y30F/D38N KSI = molecular target: T4, Y30F/D38N KSI (Pseudomonas putida, UniProt P07445, D40N/Y32F); test: as above; type: binding
T4 sequence (P07445 1-131 Y32F/D40N): T1 sequence (P07445 1-131 Y119F) with Y32F, D40N, F119Y

Y55F/D38N KSI = molecular target: T5, Y55F/D38N KSI (Pseudomonas putida, UniProt P07445, D40N/Y57F); test: as above; type: binding
T5 sequence (P07445 1-131 D40N/Y57F): T1 sequence (P07445 1-131 Y119F) with D40N, Y57F, F119Y

Y115F/D38N KSI = molecular target: T6, Y115F/D38N KSI (Pseudomonas putida, UniProt P07445, D40N/Y119F); test: as above; type: binding
T6 sequence (P07445 1-131 D40N/Y119F): T1 sequence (P07445 1-131 Y119F) with D40N

Y30F/Y55F/D38N KSI = molecular target: T7, Y30F/Y55F/D38N KSI (Pseudomonas putida, UniProt P07445, D40N/Y32F/Y57F); test: as above; type: binding
T7 sequence (P07445 1-131 Y32F/D40N/Y57F): T1 sequence (P07445 1-131 Y119F) with Y32F, D40N, Y57F, F119Y

Y30F/Y55F/Y115F/D38N KSI [7] = molecular target: T8, Y30F/Y55F/Y115F/D38N KSI (Pseudomonas putida, UniProt P07445, D40N/Y119F/Y32F/Y57F); test: as above; type: binding
T8 sequence (P07445 1-131 Y32F/D40N/Y57F/Y119F): T1 sequence (P07445 1-131 Y119F) with Y32F, D40N, Y57F

[8] = 34 mM potassium phosphate, pH 7.0, 2.5 mM EDTA, 3.3 % methanol, 298 K

C[C@]12CCC(=O)CC1=CC[C@@H]1[C@@H]2CC[C@]2(C)C(=O)CC[C@@H]12 [5-AND, 5-androstene-3,17-dione]
Relative kcat (wild-type KSI): 1 | Relative kcat (Y30F KSI [1]): 0.84 | Relative kcat (Y55F KSI [2]): 0.17 | Km (Y115F KSI; [8]): 41.7 ± 2 µM | kcat (Y115F KSI; [8]): (14.5 ± 0.4) × 10^3 s^−1 | Relative kcat (Y115F KSI; relative to wild type): 0.68 | Relative kcat (Y30F/Y55F KSI): 0.50 | Km (Y30F/Y55F/Y115F KSI; [8]): 77.3 ± 5.6 µM | kcat (Y30F/Y55F/Y115F KSI; [8]): (12.2 ± 0.2) × 10^3 s^−1 | Relative kcat (Y30F/Y55F/Y115F KSI; relative to wild type): 0.57 | factor of decrease in kcat relative to the wild-type KSI (Y30F KSI [3]): 1.2 | factor of decrease in kcat relative to the wild-type KSI (Y55F KSI [4]): 6 | pKa of the C4 proton [5]: 12.7

C[C@]12CC[C@@H]3c4ccc(O)cc4CC[C@H]3[C@@H]1CCC2=O [estrone]
Kd (D38N KSI): 110 nM | decrease in binding energy (Y30F/Y55F/Y115F/D38N KSI [6]): 1.3 to 1.4 kcal/mol | factor by which affinity is lower than that of D38N KSI (Y30F/Y55F/Y115F/D38N KSI [6]): 9.1–11

C[C@]12CCc3c(ccc4cc(O)ccc34)[C@@H]1CCC2=O [equilenin]
Kd (D38N KSI): 31 nM | Kd (Y30F/D38N KSI): 70 nM | Kd (Y55F/D38N KSI): 80 nM | Kd (Y115F/D38N KSI): 70 nM | Kd (Y30F/Y55F/D38N KSI): 250 nM | Kd (Y30F/Y55F/Y115F/D38N KSI [7]): 340 nM | decrease in binding energy (Y30F/Y55F/Y115F/D38N KSI [6]): 1.3 to 1.4 kcal/mol | factor by which affinity is lower than that of D38N KSI (Y30F/Y55F/Y115F/D38N KSI [6]): 9.1–11
